In ChEMBL document CHEMBL1140710, “Structure-activity relationships of cyclic lactam analogues of alpha-melanocyte-stimulating hormone (alpha-MSH) targeting the human melanocortin-3 receptor” (J Med Chem, 2008) one finds IC50, Activity and EC50 data, which are given here for two molecules.

As a reminder, the IC50 is the concentration needed to halve the response being measured. A word on the EC50: it is the midpoint of the concentration-response curve.

T2 sequence (P41968 whole entry): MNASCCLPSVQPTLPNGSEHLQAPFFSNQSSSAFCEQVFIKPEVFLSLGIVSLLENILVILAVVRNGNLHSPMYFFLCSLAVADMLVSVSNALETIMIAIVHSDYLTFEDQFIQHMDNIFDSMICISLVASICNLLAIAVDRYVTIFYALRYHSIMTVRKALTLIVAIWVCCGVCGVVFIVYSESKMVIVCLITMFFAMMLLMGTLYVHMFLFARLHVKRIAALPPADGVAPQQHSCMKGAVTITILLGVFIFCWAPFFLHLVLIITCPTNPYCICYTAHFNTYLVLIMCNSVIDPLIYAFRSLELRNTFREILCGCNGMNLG
T1 sequence (P33032 whole entry): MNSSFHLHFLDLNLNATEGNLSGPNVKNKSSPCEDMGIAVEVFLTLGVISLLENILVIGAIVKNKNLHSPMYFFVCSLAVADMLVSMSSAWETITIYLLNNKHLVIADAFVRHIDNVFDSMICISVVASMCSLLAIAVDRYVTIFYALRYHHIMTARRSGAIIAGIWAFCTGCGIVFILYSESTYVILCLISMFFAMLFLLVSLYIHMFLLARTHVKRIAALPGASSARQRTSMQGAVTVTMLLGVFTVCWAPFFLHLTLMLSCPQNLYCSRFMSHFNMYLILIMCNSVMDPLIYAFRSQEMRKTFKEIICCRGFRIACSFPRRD

One assay concerns the target T1, Melanocortin receptor 5 (Homo sapiens, UniProt P33032). Put plainly: Displacement of [125I][Nle4,D-Phe7]alpha-MSH from human MC5 receptor expressed in HEK293 cells. It is filed as cell-based. The procedure, abridged:
(§1)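 Whole stably transfected HEK293 cells seeded 48 h before assay at 50000 cells/well. Binding buffer: MEM, 25 mM HEPES pH 7.4, 0.2% BSA, 1 mM 1,10-phenanthroline, leupeptin, bacitracin. Cells washed, lysed with NaOH/Triton X-100, gamma-counted. IC50 is mean of two triplicate experiments.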
Background: In a radioligand displacement assay an active substance lowers the binding of a labelled ligand.
The molecule `N=C(N)NCCC[C@@H]1NC(=O)[C@@H](Cc2ccccc2)NC(=O)[C@@H]2CCCN2C(=O)/C=C\C(=O)NCCCC[C@@H](C(N)=O)NC(=O)[C@H](Cc2c[nH]c3ccccc23)NC1=O` yielded an IC50 of 790 nM.
The same measure, in the same setting: next, `N=C(N)NCCC[C@@H]1NC(=O)[C@@H](Cc2ccc3ccccc3c2)NC(=O)[C@@H]2CCCN2C(=O)c2ccccc2C(=O)NCCCC[C@@H](C(N)=O)NC(=O)[C@H](Cc2c[nH]c3ccccc23)NC1=O`: 210 nM.

Another assay addresses T2, Melanocortin receptor 3 (Homo sapiens, UniProt P41968). Put plainly: Agonist activity at human MC3 receptor expressed in HEK293 cells assessed as intracellular cAMP accumulation at 10 uM relative to MT2. It is filed as functional, cell-based. The procedure, abridged:
(§2)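 Stably transfected HEK293 cells seeded 48 h before assay at 50000 cells/well. Cells preincubated 1 min at 37 °C in Earle's balanced salt solution with 0.5 mM IBMX, then exposed to 10 μM peptide for 3 min at 37 °C. Cells boiled 7 min, cAMP measured by [3H]cAMP/PKA competition with a standard curve. Result expressed as percent of cAMP produced by 10 μM MT-II.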
Background: Changes in cAMP serve as a functional read-out for many G protein-coupled receptors.
As for `N=C(N)NCCC[C@@H]1NC(=O)[C@@H](Cc2ccccc2)NC(=O)[C@@H]2CCCN2C(=O)/C=C\C(=O)NCCCC[C@@H](C(N)=O)NC(=O)[C@H](Cc2c[nH]c3ccccc23)NC1=O`, the Activity was 80%.
Same read-out and setting: next, `N=C(N)NCCC[C@@H]1NC(=O)[C@@H](Cc2ccc3ccccc3c2)NC(=O)[C@@H]2CCCN2C(=O)c2ccccc2C(=O)NCCCC[C@@H](C(N)=O)NC(=O)[C@H](Cc2c[nH]c3ccccc23)NC1=O`: 0%.

The target in another assay is T1, Melanocortin receptor 5. Put plainly: Agonist activity at human MC5 receptor expressed in HEK293 cells assessed as intracellular cAMP accumulation at 10 uM relative to MT2. Format: functional, cell-based. In outline: as §2
In the case of `N=C(N)NCCC[C@@H]1NC(=O)[C@@H](Cc2ccccc2)NC(=O)[C@@H]2CCCN2C(=O)/C=C\C(=O)NCCCC[C@@H](C(N)=O)NC(=O)[C@H](Cc2c[nH]c3ccccc23)NC1=O`, the Activity turned out to be 0%.
Same read-out and setting: next, `N=C(N)NCCC[C@@H]1NC(=O)[C@@H](Cc2ccc3ccccc3c2)NC(=O)[C@@H]2CCCN2C(=O)c2ccccc2C(=O)NCCCC[C@@H](C(N)=O)NC(=O)[C@H](Cc2c[nH]c3ccccc23)NC1=O`: 0%.

The next assay has as its target T3, Melanocyte-stimulating hormone receptor (Homo sapiens, UniProt Q01726). The assay is described as follows: Agonist activity at human MC1 receptor expressed in HEK293 cells assessed as intracellular cAMP accumulation. Format: functional, cell-based. The procedure, abridged:
(§3)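 Stably transfected HEK293 cells seeded 48 h before assay at 50000 cells/well. Cells preincubated 1 min at 37 °C in Earle's balanced salt solution with 0.5 mM IBMX, then exposed to varying peptide concentrations for 3 min at 37 °C. Cells boiled 7 min, cAMP quantified by [3H]cAMP/PKA competition against a standard curve.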
Target sequence in this assay (Q01726 whole entry): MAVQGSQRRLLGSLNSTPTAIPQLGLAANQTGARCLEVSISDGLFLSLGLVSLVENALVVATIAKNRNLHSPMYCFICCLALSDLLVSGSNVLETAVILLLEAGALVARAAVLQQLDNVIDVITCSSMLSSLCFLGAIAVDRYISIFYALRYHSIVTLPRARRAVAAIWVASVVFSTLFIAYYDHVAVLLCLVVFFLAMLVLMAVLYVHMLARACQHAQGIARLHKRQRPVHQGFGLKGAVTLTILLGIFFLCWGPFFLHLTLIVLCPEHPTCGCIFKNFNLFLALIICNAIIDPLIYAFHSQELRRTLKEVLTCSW
Consider `N=C(N)NCCC[C@@H]1NC(=O)[C@@H](Cc2ccc3ccccc3c2)NC(=O)[C@@H]2CCCN2C(=O)c2ccccc2C(=O)NCCCC[C@@H](C(N)=O)NC(=O)[C@H](Cc2c[nH]c3ccccc23)NC1=O`, for which the EC50 is over 5000 nM.

In a further assay the target is T1, Melanocortin receptor 5. Put plainly: Agonist activity at human MC5 receptor expressed in HEK293 cells assessed as intracellular cAMP accumulation at 10 uM. Format: functional, cell-based. In outline: as §2
On to `N=C(N)NCCC[C@@H]1NC(=O)[C@@H](Cc2ccccc2)NC(=O)[C@@H]2CCCN2C(=O)/C=C\C(=O)NCCCC[C@@H](C(N)=O)NC(=O)[C@H](Cc2c[nH]c3ccccc23)NC1=O`, for which the Activity was 0%.
Same read-out and setting: next, `N=C(N)NCCC[C@@H]1NC(=O)[C@@H](Cc2ccc3ccccc3c2)NC(=O)[C@@H]2CCCN2C(=O)c2ccccc2C(=O)NCCCC[C@@H](C(N)=O)NC(=O)[C@H](Cc2c[nH]c3ccccc23)NC1=O`: 0%.

The target in the next assay is T4, Melanocortin receptor 4 (Homo sapiens, UniProt P32245). Put plainly: Agonist activity at human MC4 receptor expressed in HEK293 cells assessed as intracellular cAMP accumulation at 10 uM. Format: functional, cell-based. In outline: as §2
T4 sequence (P32245 whole entry): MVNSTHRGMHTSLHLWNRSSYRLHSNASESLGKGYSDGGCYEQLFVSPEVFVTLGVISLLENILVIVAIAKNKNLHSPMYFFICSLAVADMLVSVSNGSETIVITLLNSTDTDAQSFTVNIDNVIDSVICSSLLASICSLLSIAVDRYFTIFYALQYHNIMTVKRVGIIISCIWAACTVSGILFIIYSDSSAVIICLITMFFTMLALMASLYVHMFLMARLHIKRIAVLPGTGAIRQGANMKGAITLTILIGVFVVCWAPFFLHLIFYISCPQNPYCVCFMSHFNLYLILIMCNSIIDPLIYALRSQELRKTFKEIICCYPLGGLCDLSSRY
As for `N=C(N)NCCC[C@@H]1NC(=O)[C@@H](Cc2ccccc2)NC(=O)[C@@H]2CCCN2C(=O)/C=C\C(=O)NCCCC[C@@H](C(N)=O)NC(=O)[C@H](Cc2c[nH]c3ccccc23)NC1=O`, the Activity worked out at 0%.
Still for that read-out and setting: next, `N=C(N)NCCC[C@@H]1NC(=O)[C@@H](Cc2ccc3ccccc3c2)NC(=O)[C@@H]2CCCN2C(=O)c2ccccc2C(=O)NCCCC[C@@H](C(N)=O)NC(=O)[C@H](Cc2c[nH]c3ccccc23)NC1=O`: 0%.

A further assay has as its target T3, Melanocyte-stimulating hormone receptor. The assay is described as follows: Agonist activity at human MC1 receptor expressed in HEK293 cells assessed as intracellular cAMP accumulation at 10 uM. It is filed as functional, cell-based. The procedure, abridged: as §2
Target sequence in this assay (Q01726 whole entry, looked up): as the sequence (Q01726 whole entry) above
Consider `N=C(N)NCCC[C@@H]1NC(=O)[C@@H](Cc2ccccc2)NC(=O)[C@@H]2CCCN2C(=O)/C=C\C(=O)NCCCC[C@@H](C(N)=O)NC(=O)[C@H](Cc2c[nH]c3ccccc23)NC1=O`, for which the Activity amounted to 0%.

Another assay addresses T4, Melanocortin receptor 4. The assay is described as follows: biochemical. It is filed as cell-based, HEK293.
In the case of `N=C(N)NCCC[C@@H]1NC(=O)[C@@H](Cc2ccccc2)NC(=O)[C@@H]2CCCN2C(=O)/C=C\C(=O)NCCCC[C@@H](C(N)=O)NC(=O)[C@H](Cc2c[nH]c3ccccc23)NC1=O`, the midpoint of inhibition, the IC50, lay at 160 nM.
The same measure, in the same setting: next, `N=C(N)NCCC[C@@H]1NC(=O)[C@@H](Cc2ccc3ccccc3c2)NC(=O)[C@@H]2CCCN2C(=O)c2ccccc2C(=O)NCCCC[C@@H](C(N)=O)NC(=O)[C@H](Cc2c[nH]c3ccccc23)NC1=O`: 430 nM.

Another assay addresses T2, Melanocortin receptor 3. Put plainly: Agonist activity at human MC3 receptor expressed in HEK293 cells assessed as intracellular cAMP accumulation at 10 uM. Format: functional, cell-based. The procedure, abridged:
as §2
For the molecule `N=C(N)NCCC[C@@H]1NC(=O)[C@@H](Cc2ccc3ccccc3c2)NC(=O)[C@@H]2CCCN2C(=O)c2ccccc2C(=O)NCCCC[C@@H](C(N)=O)NC(=O)[C@H](Cc2c[nH]c3ccccc23)NC1=O`, the Activity was 0%.

The target of another assay is T4, Melanocortin receptor 4. The assay is described as follows: Agonist activity at human MC4 receptor expressed in HEK293 cells assessed as intracellular cAMP accumulation at 10 uM relative to MT2. Format: functional, cell-based. The procedure, abridged: as §2
In the case of `N=C(N)NCCC[C@@H]1NC(=O)[C@@H](Cc2ccccc2)NC(=O)[C@@H]2CCCN2C(=O)/C=C\C(=O)NCCCC[C@@H](C(N)=O)NC(=O)[C@H](Cc2c[nH]c3ccccc23)NC1=O`, the Activity is 0%.
Take `N=C(N)NCCC[C@@H]1NC(=O)[C@@H](Cc2ccc3ccccc3c2)NC(=O)[C@@H]2CCCN2C(=O)c2ccccc2C(=O)NCCCC[C@@H](C(N)=O)NC(=O)[C@H](Cc2c[nH]c3ccccc23)NC1=O`: the Activity was 0%.

The target in a further assay is T3, Melanocyte-stimulating hormone receptor. Put plainly: Displacement of [125I][Nle4,D-Phe7]alpha-MSH from human MC1 receptor expressed in HEK293 cells. Format: cell-based. In outline:
as §1
Target sequence in this assay (Q01726 whole entry): as above
Take `N=C(N)NCCC[C@@H]1NC(=O)[C@@H](Cc2ccccc2)NC(=O)[C@@H]2CCCN2C(=O)/C=C\C(=O)NCCCC[C@@H](C(N)=O)NC(=O)[C@H](Cc2c[nH]c3ccccc23)NC1=O`: the IC50 was over 10000 nM.
Molecule `N=C(N)NCCC[C@@H]1NC(=O)[C@@H](Cc2ccc3ccccc3c2)NC(=O)[C@@H]2CCCN2C(=O)c2ccccc2C(=O)NCCCC[C@@H](C(N)=O)NC(=O)[C@H](Cc2c[nH]c3ccccc23)NC1=O` returned an IC50 of 410 nM.

For another assay the target is unchanged. The assay is described as follows: Agonist activity at human MC1 receptor expressed in HEK293 cells assessed as intracellular cAMP accumulation at 10 uM relative to MT2. It is filed as functional, cell-based. The procedure, abridged:
as §2
Target sequence in this assay (Q01726 whole entry, looked up): as the sequence (Q01726 whole entry) above
In the case of `N=C(N)NCCC[C@@H]1NC(=O)[C@@H](Cc2ccccc2)NC(=O)[C@@H]2CCCN2C(=O)/C=C\C(=O)NCCCC[C@@H](C(N)=O)NC(=O)[C@H](Cc2c[nH]c3ccccc23)NC1=O`, the Activity was 0%.
Still for that read-out and setting: next, `N=C(N)NCCC[C@@H]1NC(=O)[C@@H](Cc2ccc3ccccc3c2)NC(=O)[C@@H]2CCCN2C(=O)c2ccccc2C(=O)NCCCC[C@@H](C(N)=O)NC(=O)[C@H](Cc2c[nH]c3ccccc23)NC1=O`: 80%.

A further assay addresses T2, Melanocortin receptor 3. Put plainly: biochemical. Format: cell-based, HEK293.
Consider `N=C(N)NCCC[C@@H]1NC(=O)[C@@H](Cc2ccccc2)NC(=O)[C@@H]2CCCN2C(=O)/C=C\C(=O)NCCCC[C@@H](C(N)=O)NC(=O)[C@H](Cc2c[nH]c3ccccc23)NC1=O`, for which the IC50 is over 1000 nM.
Still for that read-out and setting: next, `N=C(N)NCCC[C@@H]1NC(=O)[C@@H](Cc2ccc3ccccc3c2)NC(=O)[C@@H]2CCCN2C(=O)c2ccccc2C(=O)NCCCC[C@@H](C(N)=O)NC(=O)[C@H](Cc2c[nH]c3ccccc23)NC1=O`: 32 nM.

Another assay concerns the target T2, Melanocortin receptor 3. Put plainly: Agonist activity at human MC3 receptor expressed in HEK293 cells assessed as intracellular cAMP accumulation. Format: functional, cell-based. In outline: as §3
In the case of `N=C(N)NCCC[C@@H]1NC(=O)[C@@H](Cc2ccccc2)NC(=O)[C@@H]2CCCN2C(=O)/C=C\C(=O)NCCCC[C@@H](C(N)=O)NC(=O)[C@H](Cc2c[nH]c3ccccc23)NC1=O`, the EC50 came to 100 nM.
